HUVEC inhibit: inhibitors of HUVEC proliferation, primary screen, cell-based, 384-well; 86,000 tested, 1.1% active; viability, % at 10 µM (by protocol); AID 648, 2007; CellTiter-Glo luminescence, 72 h; active compounds read low;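 active = viability at or below 30%; inactive = viability above 30%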;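 note: 100% = median luminescence of DMSO-only cell control wells on each plate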
Lung fibro prol: antiproliferative effect on LL 47 fibroblasts – human, LL 47 cells, CellTiter-Glo luminescence, primary screen; LL 47 human lung fibroblast viability, ATP luminescence; active compounds read low; AID 719, 2007; 85,000 tested, 1.1% active; viability, % at 10 µM;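 active = viability at or below 50% in the single dose screen; inactive = viability above 50%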;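 note: compound exposure lasted 72 h before the ATP readout; 100% = median luminescence of untreated cell-only wells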
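test system = LL 47 human lung fibroblasts | amount = 1,150 fibroblasts seeded per well | medium = 15% FBS in IMEM | times = overnight cell rest, 72 h compound treatment at 37 °C | measured by = CellTiter-Glo luminescence measuring cellular ATP | read-out = viability percentage against median untreated-cell control | benchmarks = cell-only wells, no compound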
PTK2B oligo ant: antagonists of Pyk2 self-association, primary screen, Q293 cells, FERM NanoBiT luminescence, HTS. active compounds read low. z-score (the deposit names both 25 µM and 10 µM). 99,000 tested, 0.83% active;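 active = Z-score of -3 or lower, scaled per plate to the spread of control and sample wells; inactive = z-score above -3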;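 note: negative z-score means lost luminescence so less FERM oligomerization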
Target sequence (Q14289 whole entry, looked up): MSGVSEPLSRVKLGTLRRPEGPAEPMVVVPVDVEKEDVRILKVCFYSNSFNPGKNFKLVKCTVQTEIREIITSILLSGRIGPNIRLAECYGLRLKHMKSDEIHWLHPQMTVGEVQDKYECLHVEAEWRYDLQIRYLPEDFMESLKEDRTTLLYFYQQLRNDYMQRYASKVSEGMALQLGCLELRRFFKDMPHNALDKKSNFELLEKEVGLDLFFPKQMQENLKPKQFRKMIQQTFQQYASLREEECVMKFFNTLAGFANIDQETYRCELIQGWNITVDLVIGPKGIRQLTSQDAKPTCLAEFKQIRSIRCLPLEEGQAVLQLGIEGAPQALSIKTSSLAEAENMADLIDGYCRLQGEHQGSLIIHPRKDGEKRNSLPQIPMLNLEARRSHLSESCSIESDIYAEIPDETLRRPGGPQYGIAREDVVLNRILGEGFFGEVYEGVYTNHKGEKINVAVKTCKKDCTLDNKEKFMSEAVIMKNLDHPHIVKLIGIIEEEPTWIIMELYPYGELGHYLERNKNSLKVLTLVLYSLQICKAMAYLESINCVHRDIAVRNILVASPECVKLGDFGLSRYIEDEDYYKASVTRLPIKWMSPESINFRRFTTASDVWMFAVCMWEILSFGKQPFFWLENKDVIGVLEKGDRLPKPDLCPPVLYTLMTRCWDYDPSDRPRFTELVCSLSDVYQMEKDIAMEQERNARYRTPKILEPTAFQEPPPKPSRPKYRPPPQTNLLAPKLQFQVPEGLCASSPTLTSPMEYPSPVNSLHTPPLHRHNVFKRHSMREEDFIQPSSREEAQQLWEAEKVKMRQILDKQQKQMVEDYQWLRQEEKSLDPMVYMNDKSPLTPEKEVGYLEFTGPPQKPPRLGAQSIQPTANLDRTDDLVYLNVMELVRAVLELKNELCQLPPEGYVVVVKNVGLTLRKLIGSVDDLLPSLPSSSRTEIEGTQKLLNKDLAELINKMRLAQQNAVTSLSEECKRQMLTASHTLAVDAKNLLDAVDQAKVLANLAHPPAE
Jurkat viability: cytotoxicity toward Jurkat T cells, primary screen, cytotoxicity control, cell-based, Jurkat E6.1, 60K MLSMR library; 56,000 tested, 1.2% active; inhibition, % at 4 µM; Jurkat E6.1 viability, ATP luminescence, 48 h;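 active = inhibition above the mean inhibition of all tested compounds plus 3 SD, cut at about 28% in these data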
H69AR inhibit: proliferation blockers of H69AR lung cancer cells, primary screen, cell-based, human, 86K library; H69AR lung tumor viability, ATP luminescence, 72 h; active compounds read low; viability, % at 10 µM; 85,000 tested, 6% active;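 active = viability at or below 40%; inactive = viability above 40%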;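 note: multidrug resistant small cell line overexpressing MRP-1 efflux transporter; 100% = mean luminescence of untreated control wells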
MT1-MMP txn act: MT1-MMP promoter reporter activation – cell-based, luciferase luminescence, primary screen; HT1080 MT1-MMP promoter luciferase reporter, overnight; active compounds read high; 86,000 tested, 0.16% active; activation factor at 10 µM;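 active = activation factor of at least 2 for MT1-MMP transcription at 10 µM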
Active calls of the source: *; . = no result shown. A selection: hits, their analogues and other compounds. The true share with any hit is near 5.9%.

SMILES	HUVEC inhibit	Lung fibro prol	PTK2B oligo ant	Jurkat viability	H69AR inhibit	MT1-MMP txn act
CCCC[C@@H]1C[C@H]1[C@@H](NP(=O)(c1ccccc1)c1ccccc1)c1ccc(Cl)cc1	.	.	.	.	.	1.1
FC(F)(F)c1ccc2c(c1)ncn2C1CCN(Cc2nnnn2C2CCCCC2)CC1	84.9	96.1	0.11	16.1	37.3*	1.2
Cc1nn(Cc2ccccc2)c(C)c1C(=O)OCC(=O)Nc1ccccc1SCC#N	95.1	87.0	-2	6.6	73.1	1.2
CCOC(=O)C1=C(C)OC(N)=C(C#N)C12C(=O)N(C)c1ccccc12 (centres undefined)	109.1	107.3	-0.6	.	101.2	1.2
O=c1[nH]c2ccccc2n1C1CCN(CCCC(c2ccc(F)cc2)c2ccc(F)cc2)CC1	2.7*	68.8	.	.	1.7*	0.1
Clc1ccc(COC(Cn2ccnc2)c2ccc(Cl)cc2Cl)cc1 (centres undefined)	9.2*	78.0	.	.	26.2*	1
OCc1cnc[nH]1	.	.	.	.	.	1.2
O=P(c1ccccc1)(c1ccccc1)N1CCCCC1	.	.	0.13	.	.	1.1
CN1CCN(c2ccc([N+](=O)[O-])c(N/N=C3\CN4CCC3CC4)c2)CC1	.	.	-1.1	.	.	.
Cc1cc(C)n(CCOC(=O)C2C(C=C(Cl)Cl)C2(C)C)n1 (centres undefined)	99.6	92.7	-0.27	2.3	93.2	1
CN(C)C(=O)On1c(-c2ccccc2)nc2ccc(Cl)cc21	98.0	90.0	-1.52	.	38.4*	.
Cc1cccc(N2C(=O)NC(=O)/C(=C\c3cccn3-c3ccc(Cl)cc3)C2=O)c1	.	.	-3.44*	.	.	.
CC(C)CNC(=O)c1c(N)n(Cc2ccc3c(c2)OCO3)c2nc3ccccc3nc12	49.0	87.5	-1.92	.	25.9*	0.9
Cc1nc2cc(C(F)(F)F)ccc2n1C1CCN(Cc2nnnn2Cc2cccs2)CC1	88.6	94.2	-1.58	.	77.2	1
COCCNC(=O)c1c(N)n(CCC(C)C)c2nc3ccccc3nc12	70.6	101.8	-2.09	.	14.9*	1.1
COc1ccccc1OCCCn1cc(C(=O)c2ccco2)c2ccccc21	76.0	96.6	-1.2	-2.6	53.3	1.3
CCn1c(O)c(C=NCCc2c[nH]c3ccccc23)c(=O)[nH]c1=O	91.1	99.6	2.19	8.1	67.0	1.1
COC(=O)[C@H]1C[C@H]2CC[C@H](O)C[C@H]2N1CC1CC1	.	.	.	.	.	1.1
Cc1ccc(-c2nc(N(C)C3CCN(C)CC3)c3ccccc3n2)cc1	4.3*	38.3*	-1.11	.	2.7*	1.3
Clc1ccc(CSC(Cn2ccnc2)c2ccc(Cl)cc2Cl)cc1 (centres undefined)	65.9	84.9	.	.	9.2*	1
O=C1NC(=O)C(=Cc2cn(CCOc3ccc4c(c3)OCO4)c3ccccc23)C(=O)N1	52.7	48.4*	-1.99	.	77.7	1.3
Cc1cccc(C(=O)NC(Oc2ccccc2)C(Cl)(Cl)Cl)c1 (centres undefined)	.	.	1.53	.	.	.
COc1ccc(C2NCc3ccc4c(c3-n3cccc32)OCO4)cc1O (centres undefined)	43.4	51.9	.	77.9*	29.3*	0.5
CN1C(=O)C(=Cc2ccccc2Oc2ccc(Cl)cc2)C(=O)N(C)C1=O	.	.	-3.92*	.	.	.
CCC(=NCc1cccnc1)c1c(O)n(C2CCCCC2)c(=O)[nH]c1=O	97.8	94.3	-3.52*	7.2	73.0	1
SMILES	HUVEC inhibit	Lung fibro prol	PTK2B oligo ant	Jurkat viability	H69AR inhibit	MT1-MMP txn act
CCn1nc(-c2ccccc2)nc2c(=O)n(C)c(=O)nc1-2	.	.	-0.25	27.4	.	.
CC1N(P(=O)(c2ccccc2)c2ccccc2)CC(O)(c2ccccc2)CC12CC2 (centres undefined)	.	.	.	.	.	1.4
CC(C)CCNC(=O)c1c(N)n(Cc2ccc3c(c2)OCO3)c2nc3ccccc3nc12	14.8*	66.9	-1.45	.	6.1*	1.1
CC(=NCc1cccnc1)c1c(O)n(C2CCCCC2)c(=O)[nH]c1=O	107.7	99.3	-1.85	-1.8	88.3	1
O=C(c1cc2ccccn2n1)N1CCC2(CC1)OCCO2	101.3	107.2	1.45	.	87.7	1.1
C[C@H]1CCC[C@@H](O)CCC/C=C/c2cc(O)cc(O)c2C(=O)O1	34.3	69.5	-2.29	.	6.5*	0.9
CN1C(=O)/C(=C/c2ccc(N3CCCCCC3)o2)C(=O)NC1=S	102.8	92.9	-0.13	.	91.3	2.2*
CCCNC(=O)c1c(N)n(Cc2ccc3c(c2)OCO3)c2nc3ccccc3nc12	.	.	-1.7	-2.5	.	1.1
C[C@H]1CCC[C@H](O)CCCCCc2cc(O)cc(O)c2C(=O)O1	46.8	85.2	.	2.6	32.0*	0.8
N#Cc1ccccc1Cn1cc(C(=O)c2cccs2)c2ccccc21	89.4	87.7	-2.59	-4.5	89.5	1
O=C(c1ccco1)c1cn(Cc2ccc(Cl)cc2)c2ccccc12	71.5	94.9	-0.54	.	10.8*	1.3
CCC(=Nc1ccc(OC)cc1OC)c1c(O)n(C2CCCCC2)c(=O)[nH]c1=O	78.8	103.4	-3.4*	7.3	78.2	1
C#CCN1C(=O)C2(C(C#N)=C(N)OC(C)=C2C(=O)OCc2ccccc2)c2ccccc21 (centres undefined)	97.7	.	-1.12	-0.6	29.9*	1.2
O=C(c1ccc2c(c1)ncn2C1CCCCC1)N1CCC2(CC1)OCCO2	60.2	75.0	.	54.2*	17.1*	1.2
Nc1c(C(=O)OCC2CCCO2)c2nc3ccccc3nc2n1Cc1cccs1 (centres undefined)	59.7	97.3	-2.25	0.1	38.5*	1.1
O=C(c1cccs1)c1cn(Cc2ccccc2Cl)c2ccccc12	92.8	91.8	-0.72	.	33.6*	1.1
O=C(Cn1cc(C(=O)c2ccccc2)c2ccccc21)NCc1ccco1	.	.	-3.24*	-2.1	.	1.4
CC(Cc1ccccc1Sc1ccc(O)cc1)N(C)C (centres undefined)	.	.	-0.67	.	.	.
Cc1nc2c(=O)n(C)c(=O)nc-2n(C)n1	5.6*	2.5*	-2.27	.	2.6*	0
C[C@H]1CCC/C=C/C2C[C@H](O)CC2[C@H](O)/C=C/C(=O)O1 (some centres undefined)	.	.	.	.	.	0.4
O=C(c1ccccc1)c1cn(CC(=O)N2CCCc3ccccc32)c2ccccc12	91.0	90.0	-2.13	.	62.3	1.1
CN1CCc2nc3sc(C(=O)NC(C)(C)C)c(N)c3cc2C1	87.6	99.6	0.66	.	93.2	1.3
Cc1cc([P+](=O)O)c(C)n1-c1ccc(Br)cc1	112.4	101.5	-0.56	0.8	98.6	1.2
O=C1CC(N2CCC(n3c(=O)[nH]c4ccccc43)CC2)C(=O)N1c1ccc(F)cc1 (centres undefined)	92.3	92.2	-0.01	0.2	102.9	1.1
